Each block holds one compound with its values, some of them ahead of it. Active and inactive are the calls of the source. The calls are words filed in the database; no cut-off is given here.
How the values were obtained:
[1] = biological target: T1, Dual specificity protein kinase TTK (Homo sapiens, UniProt P33981); assay: Inhibition of amino terminal GST-fused full length human TTK using His6-SUMO-TTK-N as substrate preincubated for 15 mins prior to ATP addition by indirect ELISA detection system
T1 sequence (P33981 whole entry): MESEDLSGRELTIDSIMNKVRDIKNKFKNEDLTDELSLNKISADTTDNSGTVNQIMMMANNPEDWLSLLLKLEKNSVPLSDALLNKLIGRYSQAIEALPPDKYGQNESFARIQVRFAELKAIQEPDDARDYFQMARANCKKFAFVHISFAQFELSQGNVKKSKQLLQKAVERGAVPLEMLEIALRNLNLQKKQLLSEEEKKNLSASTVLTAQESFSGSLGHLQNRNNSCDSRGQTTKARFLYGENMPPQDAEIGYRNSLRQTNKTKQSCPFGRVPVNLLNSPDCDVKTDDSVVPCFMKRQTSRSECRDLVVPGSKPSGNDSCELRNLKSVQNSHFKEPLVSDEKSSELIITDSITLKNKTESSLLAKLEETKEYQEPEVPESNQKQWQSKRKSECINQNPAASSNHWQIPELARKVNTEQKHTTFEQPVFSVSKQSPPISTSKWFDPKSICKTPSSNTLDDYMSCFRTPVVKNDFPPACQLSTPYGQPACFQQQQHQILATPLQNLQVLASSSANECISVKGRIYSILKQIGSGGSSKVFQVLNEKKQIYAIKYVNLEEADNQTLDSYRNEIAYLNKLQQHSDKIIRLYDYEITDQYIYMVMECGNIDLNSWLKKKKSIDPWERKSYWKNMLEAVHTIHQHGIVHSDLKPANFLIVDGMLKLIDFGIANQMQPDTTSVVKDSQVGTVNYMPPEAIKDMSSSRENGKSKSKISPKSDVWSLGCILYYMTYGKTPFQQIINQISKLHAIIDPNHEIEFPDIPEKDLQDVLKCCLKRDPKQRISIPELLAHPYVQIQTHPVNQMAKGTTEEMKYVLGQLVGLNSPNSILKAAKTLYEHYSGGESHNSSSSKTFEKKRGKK

Liver microsome = assay: Half life in rat liver microsomes at 1 uM by LC-MS analysis; format: ADME; conditions: microsomes, 1 µM
Liver = assay: Half life in mouse liver microsomes at 1 uM by LC-MS analysis; format: ADME; conditions: microsomes, 1 µM
[2] = biological target: Aurora kinase B/Inner centromere protein (Homo sapiens, UniProt Q96GD4); assay: Inhibition of AURKB/INCENP (unknown origin) preincubated for 15 mins prior to ATP addition by FRET-based homogenous assay; format: protein-complex assay
Chain of Aurora kinase B/Inner centromere protein (Q96GD4 whole entry): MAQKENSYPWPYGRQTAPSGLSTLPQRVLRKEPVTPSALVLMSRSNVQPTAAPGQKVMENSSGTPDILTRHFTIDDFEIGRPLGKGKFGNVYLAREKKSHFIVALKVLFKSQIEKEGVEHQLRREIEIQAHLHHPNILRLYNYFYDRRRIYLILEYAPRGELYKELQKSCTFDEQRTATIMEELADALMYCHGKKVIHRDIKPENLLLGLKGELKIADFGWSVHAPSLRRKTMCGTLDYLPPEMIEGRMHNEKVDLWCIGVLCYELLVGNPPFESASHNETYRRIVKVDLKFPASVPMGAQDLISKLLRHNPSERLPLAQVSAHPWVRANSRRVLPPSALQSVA
Chain of Aurora kinase B/Inner centromere protein (Q9NQS7 whole entry, further chain): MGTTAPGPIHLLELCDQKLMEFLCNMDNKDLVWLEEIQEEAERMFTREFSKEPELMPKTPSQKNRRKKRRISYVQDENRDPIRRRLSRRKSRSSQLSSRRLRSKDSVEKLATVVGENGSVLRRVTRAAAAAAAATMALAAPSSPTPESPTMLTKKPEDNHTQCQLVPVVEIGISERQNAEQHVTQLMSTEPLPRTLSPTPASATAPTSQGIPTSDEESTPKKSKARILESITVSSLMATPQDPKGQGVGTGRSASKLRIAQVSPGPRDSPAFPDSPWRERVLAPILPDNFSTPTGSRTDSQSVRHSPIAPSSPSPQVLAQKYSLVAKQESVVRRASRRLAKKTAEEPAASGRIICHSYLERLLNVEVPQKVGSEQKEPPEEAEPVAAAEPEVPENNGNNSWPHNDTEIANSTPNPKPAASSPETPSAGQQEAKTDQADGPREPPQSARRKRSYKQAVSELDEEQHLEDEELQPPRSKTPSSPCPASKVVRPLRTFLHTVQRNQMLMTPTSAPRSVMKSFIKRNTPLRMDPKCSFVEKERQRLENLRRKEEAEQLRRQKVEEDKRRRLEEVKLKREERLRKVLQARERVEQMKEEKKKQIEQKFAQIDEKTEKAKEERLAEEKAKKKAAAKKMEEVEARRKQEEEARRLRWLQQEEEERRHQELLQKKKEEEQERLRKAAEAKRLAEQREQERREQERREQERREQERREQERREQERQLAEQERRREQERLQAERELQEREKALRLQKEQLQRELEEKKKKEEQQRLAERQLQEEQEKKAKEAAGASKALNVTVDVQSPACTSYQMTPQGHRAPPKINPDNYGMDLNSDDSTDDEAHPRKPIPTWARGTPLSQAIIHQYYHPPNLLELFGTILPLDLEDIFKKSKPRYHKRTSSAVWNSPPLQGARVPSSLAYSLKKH
How it was run: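 The enzyme was AURKB/INCENP in a FRET-based homogeneous assay run to kit specifications, with ATP at 128 μM. […] Each IC50 came from a single determination, reported with its standard fitting error.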

MDA-MB-468 = assay: Cytotoxicity against human MDA-MB-468 cells after 5 days by sulforhodamine B assay; format: functional
How it was run: (§1)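 Cancer lines were seeded at 800–6000 cells per well according to growth rate, 24 h before compound overlay. After culture, cells were fixed in situ and stained with sulforhodamine B. GI50 values were derived by curve fitting.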

[3] = Cytotoxicity against human OVCAR3 cells after 5 days by sulforhodamine B assay; format: functional, OVCAR-3
Cytochrome P450 3A4 = Cytochrome P450 3A4 (Homo sapiens, UniProt P08684); assay: Inhibition of human CYP3A4 using BFC as substrate preincubated for 10 mins followed by enzyme/substrate addition measured after 30 mins by fluorescence assay; format: ADME
Chain of Cytochrome P450 3A4 (P08684 whole entry): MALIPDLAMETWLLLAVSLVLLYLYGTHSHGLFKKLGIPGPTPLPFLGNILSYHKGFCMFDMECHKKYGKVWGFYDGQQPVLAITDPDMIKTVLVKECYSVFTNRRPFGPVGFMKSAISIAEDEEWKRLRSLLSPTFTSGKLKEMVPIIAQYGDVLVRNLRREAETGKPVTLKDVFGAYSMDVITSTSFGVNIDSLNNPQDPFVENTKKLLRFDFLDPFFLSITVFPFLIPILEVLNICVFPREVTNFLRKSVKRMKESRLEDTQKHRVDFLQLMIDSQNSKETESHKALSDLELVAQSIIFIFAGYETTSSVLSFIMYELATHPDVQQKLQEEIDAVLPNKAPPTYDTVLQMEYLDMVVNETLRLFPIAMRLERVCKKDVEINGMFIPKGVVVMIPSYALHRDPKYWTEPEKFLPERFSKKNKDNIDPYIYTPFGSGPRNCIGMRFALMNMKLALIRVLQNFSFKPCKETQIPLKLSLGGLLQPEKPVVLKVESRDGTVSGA

[4] = Cytotoxicity against human HCT116 cells after 5 days by sulforhodamine B assay; format: functional, HCT-116; how it was run: as §1
[5] = Antitumor activity against human HCT116 cells xenografted in nude mouse assessed as tumor growth inhibition at 30 mg/kg, po qd administered for 21 days measured on day 22 relative to vehicle-treated control; format: functional; conditions: HCT-116, read-out: TGI
[6] = biological target: T1, Dual specificity protein kinase TTK; assay: Inhibition of TTK (unknown origin) using p38 MAPK as substrate by fluorescence assay
[7] = Cell cycle arrest in human HCT116 cells assessed as 16N cells at 1 uM measured at 48 hrs by flow cytometric analysis relative to control; format: functional, cell-based; conditions: HCT-116
How it was run: (§2)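 HCT116 cells in 6-well plates were exposed to compound or DMSO for 48 h at 37 °C, 5% CO₂. Cells were trypsinized, fixed in cold 70% ethanol and stained overnight at 4 °C with 50 μg/mL propidium iodide plus RNaseA. DNA content was read by flow cytometry, and 8N and 16N fractions were normalized to the DMSO control.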

[8] = Cell cycle arrest in human HCT116 cells assessed as 8N cells at 1 uM measured at 48 hrs by flow cytometric analysis relative to control; format: functional, cell-based; conditions: HCT-116; how it was run: as §2
[9] = Induction of apoptosis in human HCT116 cells assessed as upregulation of p53 level after 24 hrs; format: functional, cell-based; conditions: HCT-116
HCT-116 [10] = assay: Induction of apoptosis in human HCT116 cells assessed as induction of PARP cleavage after 24 hrs; format: functional, cell-based
[11] = Induction of apoptosis in human HCT116 cells assessed as upregulation of phospho-H2AX level after 24 hrs; format: functional, cell-based; conditions: HCT-116
[12] = Cell cycle arrest in human HCT116 cells assessed as 16N cells at 0.1 uM measured at 48 hrs by flow cytometric analysis relative to control; format: functional, cell-based; conditions: HCT-116; how it was run: as §2
[13] = Cell cycle arrest in human HCT116 cells assessed as 16N cells at 0.2 uM measured at 48 hrs by flow cytometric analysis relative to control; format: functional, cell-based; conditions: HCT-116; how it was run: as §2
HCT-116 [14] = assay: Induction of cytokinesis with gain or loss in chromosomes in human HCT116 cells at 500 nM after 28 hrs by DAPI-staining based fluorescence microscopic analysis; format: functional, cell-based
[15] = Cell cycle arrest in human HCT116 cells assessed as 16N cells at 0.05 uM measured at 48 hrs by flow cytometric analysis relative to control; format: functional, cell-based; conditions: HCT-116; how it was run: as §2
[16] = Cell cycle arrest in human HCT116 cells assessed as 8N cells at 0.05 uM measured at 48 hrs by flow cytometric analysis relative to control; format: functional, cell-based; conditions: HCT-116; how it was run: as §2
[17] = Cell cycle arrest in human HCT116 cells assessed as 8N cells at 3 uM measured at 48 hrs by flow cytometric analysis relative to control; format: functional, cell-based; conditions: HCT-116; how it was run: as §2
HCT-116 [18] = assay: Cytotoxicity against human HCT116 cells assessed as decrease in cell viability after 24 hrs; format: functional, cell-based
[19] = Cell cycle arrest in human HCT116 cells assessed as 16N cells at 3 uM measured at 48 hrs by flow cytometric analysis relative to control; format: functional, cell-based; conditions: HCT-116; how it was run: as §2
[20] = Cell cycle arrest in human HCT116 cells assessed as 16N cells at 0.5 uM measured at 48 hrs by flow cytometric analysis relative to control; format: functional, cell-based; conditions: HCT-116; how it was run: as §2
[21] = Cell cycle arrest in human HCT116 cells assessed as 8N cells at 0.5 uM measured at 48 hrs by flow cytometric analysis relative to control; format: functional, cell-based; conditions: HCT-116; how it was run: as §2
[22] = Cell cycle arrest in human HCT116 cells assessed as 8N cells at 0.2 uM measured at 48 hrs by flow cytometric analysis relative to control; format: functional, cell-based; conditions: HCT-116; how it was run: as §2
[23] = Cell cycle arrest in human HCT116 cells assessed as 8N cells at 0.1 uM measured at 48 hrs by flow cytometric analysis relative to control; format: functional, cell-based; conditions: HCT-116; how it was run: as §2
[24] = Clearance in Sprague-Dawley rat at 1 mg/kg, iv by LC-MS/MS analysis; format: ADME, organism-based; design: dose 1 mg/kg, route intravenous; conditions: in vivo
[25] = AUCinfinity in Sprague-Dawley rat at 1 mg/kg, iv by LC-MS/MS analysis; format: ADME, organism-based; design: time infinity, dose 1 mg/kg, route intravenous; conditions: plasma
[26] = AUCinfinity in Sprague-Dawley rat at 5 mg/kg, po by LC-MS/MS analysis; format: ADME, organism-based; design: time infinity, dose 5 mg/kg, route oral; conditions: plasma
[27] = Antitumor activity against human HCT116 cells xenografted in athymic CD1 nude mouse assessed as tumor growth inhibition at 100 mg/kg, po qd administered for 21 days measured 3 times per week during compound dosing relative to vehicle-treated control; format: functional; conditions: HCT-116, 504 h, read-out: TGI
How it was run: (§3)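 HCT116 cells (5 million) were injected subcutaneously into the right flank of 6–8 week old female athymic CD-1 nude mice. At a mean tumor volume of 80–120 mm³, mice were randomized (n = 8). Dosing was oral, daily for 21 days, in 10% NMP/40% PEG400/50% DI water, at the MTD and ~2/3 MTD. Tumors were measured three times weekly, volume x²y/2, and TGI was taken against vehicle.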

[28] = Oral bioavailability in Sprague-Dawley rat at 5 mg/kg by LC-MS/MS analysis; format: ADME, organism-based; conditions: in vivo
[29] = Half life in Sprague-Dawley rat at 1 mg/kg, iv by LC-MS/MS analysis; format: ADME, organism-based; design: dose 1 mg/kg, route intravenous; conditions: in vivo
Mus musculus [30] = assay: AUCinfinity in athymic CD1 nude mouse at 10 mg/kg, po by LC-MS/MS analysis; format: ADME, organism-based, Plasma; design: time infinity, dose 10 mg/kg, route oral; conditions: in vivo
[31] = Antitumor activity against human HCT116 cells xenografted in athymic CD1 nude mouse assessed as tumor growth inhibition at 150 mg/kg, po qd administered for 21 days measured 3 times per week during compound dosing relative to vehicle-treated control; format: functional; conditions: HCT-116, 504 h, read-out: TGI; how it was run: as §3
Mus musculus [32] = assay: Cmax in athymic CD1 nude mouse at 10 mg/kg, po by LC-MS/MS analysis; format: ADME, organism-based; design: dose 10 mg/kg, route oral; conditions: in vivo
[33] = Toxicity in po dosed athymic CD1 nude mouse assessed as body weight loss in excess 20% and deemed moribund administered as qd for 21 days measured 3 times per week during compound dosing; format: organism-based; conditions: in vivo

Compound: O=C(N[C@H](c1ccccn1)C1CCCC1)c1ccc2[nH]nc(-c3ccc(N4[C@H]5CC[C@H]4CC(O)C5)cc3)c2c1 (stereo in doubt; 88)
IC50 [1]: 1.8 nM
t1/2 (Liver microsome): 21 min
t1/2 (Liver): 35 min
IC50 [2]: 6600 nM
GI50 (MDA-MB-468): 74 nM
GI50 [3]: 130 nM
IC50 (Cytochrome P450 3A4): 800 nM
GI50 [4]: 38 nM

Compound: Cc1cc(N2CCOCC2)ccc1Nc1nc(NC2CCCCC2)c2nc[nH]c2n1
inhibition in vivo at 30 mg/kg [5]: 49%

IC50 [6]: 13 nM
Compound: CC(C)(O)CNc1cc(NC2CCCCC2)nn2c(-c3ccc(C(=O)NC4CC4)cc3)cnc12

Compound: O=C(N[C@@H](c1ccccn1)C1CC1)c1ccc2[nH]nc(-c3ccc(N4[C@H]5CC[C@H]4CC(O)C5)cc3)c2c1 (stereo in doubt; 75)
Activity [7]: 2.3%
Activity [8]: 7.9%
Activity [9]: Active
Activity (HCT-116 [10]): Active
Activity [11]: Active
Activity [12]: 0.2%
Activity [13]: 1.4%
Activity (HCT-116 [14]): Active
Activity [15]: 0%
Activity [16]: 1%
Activity [17]: 9.4%
Activity (HCT-116 [18]): Active
Activity [19]: 2.9%
Activity [20]: 2.7%
Activity [21]: 8.3%
Activity [22]: 5.8%
Activity [23]: 1.8%

Compound: O=C(N[C@H](c1ccccn1)C1CC1)c1ccc2[nH]nc(-c3ccc(N4[C@H]5CC[C@H]4CC(O)C5)cc3)c2c1 (stereo in doubt; 86)
IC50 [1]: 1.6 nM
clearance [24]: 46 mL/min/kg
AUC(0-inf) [25]: 360 ng·h/mL
IC50 [2]: 790 nM
AUC(0-inf) [26]: 430 ng·h/mL
inhibition in vivo at 100 mg/kg [27]: 5%
bioavailability [28]: 24%
half-life [29]: 54 min
GI50 (MDA-MB-468): 90 nM
GI50 [3]: 170 nM
IC50 (Cytochrome P450 3A4): 1700 nM
AUC (Mus musculus [30]): 1600 ng·h/mL
inhibition in vivo at 150 mg/kg [31]: 53%
Cmax (Mus musculus [32]): 800 ng/mL
MTD at 504 h [33]: 150 mg/kg

From ChEMBL document CHEMBL3421533, “The Discovery of Orally Bioavailable Tyrosine Threonine Kinase (TTK) Inhibitors: 3-(4-(heterocyclyl)phenyl)-1H-indazole-5-carboxamides as Anticancer Agents” (J Med Chem, 2015)
